Where a name gives a salt, the structure may show the parent alone. Calls of active or inactive are those of the source. No cut-off for these calls is given here.
What was measured:
COLO 205 = experiment: Cytotoxicity against human COLO205 cells after 48 hrs by sulforhodamine B based ELISA; type: functional; conditions: COLO 205, 48 h
In short: (§1)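 Lines were grown in DMEM with 10% FBS and 2 mM L-glutamine, plated at densities set by doubling time, and held 24 h at 37 °C, 5% CO2. Drugs were tested at 0.1, 1, 10 and 100 µM in triplicate wells for 48 h. Cells were fixed with cold TCA (10% final) for 60 min at 4 °C, stained 20 min with 0.4% SRB in 1% acetic acid, and eluted with 10 mM Tris base. A540 was read with a 690 nm reference. GI50 came from [(Ti−Tz)/(C−Tz)]×100 = 50; runs were repeated three times.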

MCF7 = experiment: Cytotoxicity against human MCF7 cells after 48 hrs by sulforhodamine B based ELISA; type: functional; conditions: MCF7, 48 h; in short: as §1
KB = experiment: Cytotoxicity against human KB cells after 48 hrs by sulforhodamine B based ELISA; type: functional; in short: as §1
A2780 = experiment: Cytotoxicity against human A2780 cells after 48 hrs by sulforhodamine B based ELISA; type: functional; conditions: A2780, 48 h; in short: as §1
A549 [1] = experiment: Cytotoxicity against human A549 cells after 48 hrs by sulforhodamine B based ELISA; type: functional; conditions: A549, 48 h; in short: as §1
[2] = Inhibition of tubulin polymerization at 3 uM after 1 hr fluorescence analysis relative to control
In short: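 The cell-free fluorescence kit assay used PEM buffer, 1 mM GTP and compound at 3 µM final. Polymerization was followed as reporter incorporation into microtubules, read at 460 nm emission for 1 h at 37 °C, with podophyllotoxin as the positive control. Percent inhibition was expressed relative to the untreated control.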

Tubulin (Homo sapiens) [3] = molecular target: T1, Tubulin (Homo sapiens) (UniProt P68371+Q9H4B7+P0DPH7+P68366+Q13509+Q71U36+P04350+Q3ZCM7+P07437+P68363+Q9BQE3+Q6PEY2+Q13885+Q9BVA1+Q9BUF5); experiment: Inhibition of tubulin polymerization in human A549 cells assessed as disrupted microtubule organization at 5 uM after 48 hrs by immunohistochemistry; type: cell-based
In short: (§2)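 A-549 cells on glass coverslips were treated 48 h with compound at 5 µM or podophyllotoxin at 1 µM. They were fixed in 3% paraformaldehyde/0.02% glutaraldehyde in PBS, permeabilized in −20 °C methanol, and blocked 1 h in 1% BSA. Staining used a mouse monoclonal anti-tubulin antibody and an FITC-conjugated secondary. Microtubule network integrity was assessed by confocal microscopy.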

Tubulin (Homo sapiens) [4] = molecular target: T1, Tubulin (Homo sapiens); experiment: Inhibition of tubulin polymerization in human A549 cells assessed as disrupted microtubule organization at 1 uM after 48 hrs by immunohistochemistry; type: cell-based; in short: as §2
A549 [5] = experiment: Cell cycle arrest in human A549 cells assessed as accumulation at G1 phase at 10 uM after 48 hrs using propidium iodide staining by flow cytometry (reference value: 71.6%); type: functional
A549 [6] = experiment: Cell cycle arrest in human A549 cells assessed as accumulation at G2/M phase at 10 uM after 48 hrs using propidium iodide staining by flow cytometry (reference value: 23.1%); type: functional
A549 [7] = experiment: Cell cycle arrest in human A549 cells assessed as accumulation at S phase at 10 uM after 48 hrs using propidium iodide staining by flow cytometry (reference value: 5.2%); type: functional
A549 [8] = experiment: Induction of apoptosis in human A549 cells assessed as activation of caspase 3 at 5 uM after 48 hrs by fluorimetric assay relative to control; type: functional
In short: (§3)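 A-549 cells in 6-well plates at 60–80% confluence were given compound at 5 µM, with podophyllotoxin at 1 µM as the positive control. The methods give 24 h incubation; the legend gives 48 h. Cells were scraped, lysed by syringe in lysis buffer on ice 10–20 min, and spun at 13,200 rpm for 20 min at 4 °C. The supernatant was assayed fluorimetrically with an AMC-conjugated caspase-3 substrate. Values are the mean ± SD of two experiments, each in triplicate.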

A549 [9] = experiment: Cell cycle arrest in human A549 cells assessed as accumulation at G1 phase at 1 uM after 48 hrs using propidium iodide staining by flow cytometry (reference value: 71.6%); type: functional
A549 [10] = experiment: Cell cycle arrest in human A549 cells assessed as accumulation at G2/M phase at 1 uM after 48 hrs using propidium iodide staining by flow cytometry (reference value: 23.1%); type: functional
A549 [11] = experiment: Cell cycle arrest in human A549 cells assessed as accumulation at S phase at 1 uM after 48 hrs using propidium iodide staining by flow cytometry (reference value: 5.2%); type: functional
A549 [12] = experiment: Induction of apoptosis in human A549 cells assessed as activation of caspase 3 at 1 uM after 48 hrs by fluorimetric assay relative to control; type: functional; in short: as §3

Structure (SMILES)	GI50 (COLO 205) [nM]	GI50 (MCF7) [nM]	GI50 (KB) [nM]	GI50 (A2780) [nM]	GI50 (A549 [1]) [nM]	also measured
COc1ccc(C2C3=C(COC3=O)Nc3ccc4cn[nH]c4c32)cc1O (stereo not drawn)	2600					
COc1ccc(C2C3=C(COC3=O)Nc3ccc4cc(C)[nH]c4c32)c(F)c1 (stereo not drawn)	2700	< 100	2200	2300		
COc1cc(C2C3=C(COC3=O)Nc3c2cc(OC)c(OC)c3OC)ccc1O (stereo not drawn)		2900				
COc1cc(C2C3=C(COC3=O)Nc3ccc4cc(C)[nH]c4c32)ccc1F (stereo not drawn)		2600		2400	2100	inhibition [2]: 45.3%; inhibition (Tubulin (Homo sapiens) [3]): Active; inhibition (Tubulin (Homo sapiens) [4]): Active; Activity (A549 [5]): 35.4%; Activity (A549 [6]): 55.6%; Activity (A549 [7]): 8.8%; fold change (FC) (A549 [8]): 2
COc1cccc2c1C(=O)c1c(O)c3c(c(O)c1C2=O)C[C@@](O)(C(=O)CO)C[C@@H]3O[C@H]1C[C@H](N)[C@H](O)[C@H](C)O1 [DOXORUBICIN HYDROCHLORIDE]	< 100	130	130	< 100	< 100	
COc1cc([C@@H]2c3cc4c(cc3[C@H](O)[C@H]3COC(=O)[C@H]23)OCO4)cc(OC)c1OC [PODOFILOX]						inhibition [2]: 80.7%; inhibition (Tubulin (Homo sapiens) [3]): Active; inhibition (Tubulin (Homo sapiens) [4]): Active; Activity (A549 [9]): 31.4%; Activity (A549 [10]): 61.5%; Activity (A549 [11]): 7.1%; fold change (FC) (A549 [12]): 4
COc1cc(C2C3=C(COC3=O)Nc3ccc4cc[nH]c4c32)cc(OC)c1OC (stereo not drawn)	2300		2000	2700	2400	
COc1ccc(C2C3=C(COC3=O)Nc3ccc4cc[nH]c4c32)cc1O (stereo not drawn)	190	2900	2200	2700	2300	
COc1cc(C2C3=C(COC3=O)Nc3ccc4cn[nH]c4c32)ccc1F (stereo not drawn)		2700			2300	
COc1cc(C2C3=C(COC3=O)Nc3ccc4nn[nH]c4c32)cc(OC)c1OC (stereo not drawn)			2900			
COc1cc(C2C3=C(COC3=O)Nc3ccc4cc(C)[nH]c4c32)cc(OC)c1OC (stereo not drawn)			2000			
COc1cc([C@@H]2c3cc4c(cc3[C@@H](O[C@@H]3O[C@@H]5CO[C@@H](C)O[C@H]5[C@H](O)[C@H]3O)[C@H]3COC(=O)[C@H]23)OCO4)cc(OC)c1O [ETOPOSIDE]	130	2100	300	1300	3080	
COc1ccc(C2C3=C(COC3=O)Nc3onc(-c4ccc(Cl)cc4)c32)cc1O (stereo not drawn)			2700			
COc1cc(C2C3=C(COC3=O)Nc3ccc4cc[nH]c4c32)ccc1O (stereo not drawn)	2500	2300				
COc1cc(C2C3=C(COC3=O)Nc3ccc4ncsc4c32)cc(OC)c1OC (stereo not drawn)	2500		2100	2300	2400	inhibition [2]: 49.4%; inhibition (Tubulin (Homo sapiens) [3]): Active; inhibition (Tubulin (Homo sapiens) [4]): Active; Activity (A549 [5]): 42.4%; Activity (A549 [6]): 53.1%; Activity (A549 [7]): 4.4%; fold change (FC) (A549 [8]): 2
COc1ccc(C2C3=C(COC3=O)Nc3ccc4nc(S)[nH]c4c32)cc1O (stereo not drawn)		2700				
COc1cc(C2C3=C(COC3=O)Nc3ccc4cc[nH]c4c32)ccc1F (stereo not drawn)		2100	170	2300	2200	
COc1nc2c(c(OC)n1)C(c1cc(OC)c(OC)c(OC)c1)C1=C(COC1=O)N2 (stereo not drawn)	160	2400	170		2100	inhibition [2]: 63.7%; inhibition (Tubulin (Homo sapiens) [3]): Active; inhibition (Tubulin (Homo sapiens) [4]): Active; Activity (A549 [5]): 38.9%; Activity (A549 [6]): 48.2%; Activity (A549 [7]): 12.7%; fold change (FC) (A549 [8]): 2
COc1cc(C2C3=C(COC3=O)Nc3ccc4nc(C)sc4c32)ccc1[N+](=O)[O-] (stereo not drawn)		150				
COc1ccc(C2C3=C(COC3=O)Nc3ccc4nn[nH]c4c32)c(F)c1 (stereo not drawn)		< 100				
COc1cc(C2C3=C(COC3=O)Nc3ccc4cn[nH]c4c32)ccc1O (stereo not drawn)	2000	2000				
COc1nc2c(c(OC)n1)C(c1ccc(F)c(OC)c1)C1=C(COC1=O)N2 (stereo not drawn)			2200		2600	
COc1ccc(C2C3=C(COC3=O)Nc3ccc4cc[nH]c4c32)cc1[N+](=O)[O-] (stereo not drawn)	2400					
